Data as given in ChEMBL document CHEMBL3352301, “Novel sulfonyl(thio)urea derivatives act efficiently both as insulin secretagogues and as insulinomimetic compounds” (Eur J Med Chem, 2014).
The source made the active and inactive calls. The rule behind the calls is not given here.

How the values were obtained:
[1] = test system: Rattus norvegicus; test: Antihyperglycemic activity in fasted hyperglycemic Wistar rat assessed as serum glucose level at 10 mg/kg, po measured 15 mins post dose by oral glucose tolerance test (reference value: 177.46 +/- 5.95 mg/dL); assay type: functional
How it was run: (§1)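 Rats fasted at least 16 h (water free) were given glucose 4 g/kg by oral gavage; test compounds 10 mg/kg were gavaged in 0.3% Tween 80. Tail-vein blood was taken before dosing and at 15, 30, 60 and 180 min, then centrifuged. Serum glucose was measured by the glucose oxidase method. Six determinations per group, mean ± S.E.M.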

[2] = test system: Rattus norvegicus; test: Antihyperglycemic activity in fasted hyperglycemic Wistar rat assessed as serum glucose level at 10 mg/kg, po measured 30 mins post dose by oral glucose tolerance test (reference value: 190.15 +/- 1.77 mg/dL); assay type: functional; how it was run: as §1
[3] = test system: Rattus norvegicus; test: Antihyperglycemic activity in fasted hyperglycemic Wistar rat assessed as serum glucose level at 10 mg/kg, po measured 60 mins post dose by oral glucose tolerance test (reference value: 182.55 +/- 6.95 mg/dL); assay type: functional; how it was run: as §1
[4] = test system: Rattus norvegicus; test: Antihyperglycemic activity in fasted hyperglycemic Wistar rat assessed as serum glucose level at 10 mg/kg, po measured 180 mins post dose by oral glucose tolerance test (reference value: 141.15 +/- 4.47 mg/dL); assay type: functional; how it was run: as §1
[5] = test system: Rattus norvegicus; test: Insulin secretagogue activity in fasted hyperglycemic Wistar rat assessed as insulin level at 10 mg/kg, po measured 15 mins post dose by ELISA method (reference value: 2.84 +/- 0.002 ng/mL); assay type: functional
[6] = test system: Rattus norvegicus; test: Insulin secretagogue activity in fasted hyperglycemic Wistar rat assessed as insulin level at 10 mg/kg, po measured 30 mins post dose by ELISA method (reference value: 0.75 +/- 0.007 ng/mL); assay type: functional
[7] = test system: Rattus norvegicus; test: Insulin secretagogue activity in fasted hyperglycemic Wistar rat assessed as insulin level at 10 mg/kg, po measured 60 mins post dose by ELISA method (reference value: 0.59 +/- 0.004 ng/mL); assay type: functional
[8] = test system: Rattus norvegicus; test: Insulin secretagogue activity in fasted hyperglycemic Wistar rat assessed as insulinogenic index ratio at 10 mg/kg, po by ELISA method (reference value: 0.66 ng/mg); assay type: functional
How it was run: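 Serum insulin (ELISA) and glucose (glucose oxidase) were sampled from 0 to 60 min after oral glucose 4 g/kg plus compound 10 mg/kg gavage in fasted rats. Incremental areas under the curves were computed. Insulinogenic index = AUC insulin / AUC glucose over 0–60 min.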

[9] = test system: Rattus norvegicus; test: Effect on glycogen content in skeletal muscle of fasted hyperglycemic Wistar rat assessed per gram of tissue at 10 mg/kg, po measured 3 hrs post dose (reference value: 8.6 +/- 1 mg/g of tissue); assay type: functional
[10] = test system: Rattus norvegicus; test: Effect on glycogen content in liver of fasted hyperglycemic Wistar rat assessed per gram of tissue at 10 mg/kg, po measured 3 hrs post dose (reference value: 14.6 +/- 1.27 mg/g of tissue); assay type: functional
[11] = test system: Rattus norvegicus; test: Toxicity in fasted hyperglycemic Wistar rat assessed as LDH level at 10 mg/kg, po by spectrophotometry based LDH release assay (reference value: 75.63 +/- 7.08 IU/L); assay type: organism-based; set-up: dose 10 mg/kg, route oral; conditions: in vivo
[12] = target: ATP-binding cassette sub-family C member 8 (Homo sapiens, UniProt Q09428); test: Binding affinity to SUR1 (unknown origin)
[13] = Effect on glucose uptake in Wistar rat soleus muscle assessed per mg of protein at 1 uM by liquid scintillation counting based [14C]-2-deoxy-D-glucose uptake assay (reference value: 0.16 +/- 0.03 nmol glucose/mg protein); assay type: functional
[14] = Effect on glucose uptake in Wistar rat soleus muscle assessed per mg of protein at 10 uM by liquid scintillation counting based [14C]-2-deoxy-D-glucose uptake assay (reference value: 0.16 +/- 0.03 nmol glucose/mg protein); assay type: functional
[15] = test system: Soleus muscle; test: Stimulation of glucose uptake in Wistar rat soleus muscle assessed as glucose level per mg of protein at 100 uM by liquid scintillation counting based [14C]-2-deoxy-D-glucose uptake assay (reference value: 0.16 +/- 0.03 nmol glucose/mg protein); assay type: functional
[16] = test system: Soleus muscle; test: Stimulation of glucose uptake in Wistar rat soleus muscle at 10 uM in presence of 100 nM PI-3K inhibitor wortmannin by liquid scintillation counting based [14C]-2-deoxy-D-glucose uptake assay; assay type: functional, tissue-based
How it was run: (§2)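 Rat soleus in Krebs-Ringer bicarbonate (37 °C, O2/CO2 95:5, pH 7.4). Inhibitor or modulator (wortmannin 100 nM, H89, PMA 100 nM or cycloheximide) was present through a 30 min preincubation and a 60 min incubation, with or without compound. 14C-2-deoxy-D-glucose was added during incubation only. Uptake by scintillation counting normalised to Lowry protein; n=4 of 3 independent experiments.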

[17] = test system: Soleus muscle; test: Stimulation of glucose uptake in Wistar rat soleus muscle at 10 uM in presence of 10 uM PKA inhibitor H89 by liquid scintillation counting based [14C]-2-deoxy-D-glucose uptake assay; assay type: functional, tissue-based; how it was run: as §2
[18] = test system: Soleus muscle; test: Stimulation of glucose uptake in Wistar rat soleus muscle at 10 uM in presence of 100 nM PMA by liquid scintillation counting based [14C]-2-deoxy-D-glucose uptake assay; assay type: functional, tissue-based; how it was run: as §2
[19] = test system: Soleus muscle; test: Stimulation of glucose uptake in Wistar rat soleus muscle at 10 uM in presence of 350 uM cycloheximide by liquid scintillation counting based [14C]-2-deoxy-D-glucose uptake assay; assay type: functional, tissue-based; how it was run: as §2
[20] = test system: Soleus muscle; test: Stimulation of protein synthesis in Wistar rat soleus muscle at 10 uM by liquid scintillation counting based 1-[U-14C]leucine incorporation assay; assay type: functional, tissue-based
How it was run: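 Soleus muscles from fasted rats were preincubated 30 min in Krebs-Ringer bicarbonate (O2/CO2 95:5, pH 7.4), then incubated 60 min with compound and L-[U-14C]leucine. The reaction was stopped with cold TCA (7% final). Incorporation was expressed as cpm/mg protein (Lowry); n=4 of 3 independent experiments.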

[21] = test system: Soleus muscle; test: Increase in GLUT4 expression in Wistar rat soleus muscle at 20 uM after 60 mins by polyacrylamide gel electrophoresis and immunoblotting analysis; assay type: functional, tissue-based
[22] = test system: Soleus muscle; test: Increase in GLUT4 expression in Wistar rat soleus muscle at 20 uM after 60 mins in presence of 350 uM cycloheximide by polyacrylamide gel electrophoresis and immunoblotting analysis; assay type: functional, tissue-based
[23] = test system: Soleus muscle; test: Increase in GLUT4 expression in Wistar rat soleus muscle membranes at 10 uM after 60 mins by immunofluorescence analysis; assay type: functional, cell membranes
How it was run: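 Soleus was taken after 60 min in vitro incubation, or 180 min after oral gavage at 10 mg/kg. Tissue was fixed in 4% paraformaldehyde, paraffin-embedded and cut at 5 µm, with citrate antigen retrieval. Sections were stained with mouse anti-GLUT4 (1:500, overnight) then Cy3 anti-mouse, with DAPI counterstain. GLUT4 distribution was assessed qualitatively.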

[24] = test system: Rattus norvegicus; test: Increase in GLUT4 expression in soleus muscle membranes of Wistar rat at 10 mg/kg, po after 180 mins by immunofluorescence analysis; conditions: Membrane

Chain of ATP-binding cassette sub-family C member 8 (Q09428 whole entry): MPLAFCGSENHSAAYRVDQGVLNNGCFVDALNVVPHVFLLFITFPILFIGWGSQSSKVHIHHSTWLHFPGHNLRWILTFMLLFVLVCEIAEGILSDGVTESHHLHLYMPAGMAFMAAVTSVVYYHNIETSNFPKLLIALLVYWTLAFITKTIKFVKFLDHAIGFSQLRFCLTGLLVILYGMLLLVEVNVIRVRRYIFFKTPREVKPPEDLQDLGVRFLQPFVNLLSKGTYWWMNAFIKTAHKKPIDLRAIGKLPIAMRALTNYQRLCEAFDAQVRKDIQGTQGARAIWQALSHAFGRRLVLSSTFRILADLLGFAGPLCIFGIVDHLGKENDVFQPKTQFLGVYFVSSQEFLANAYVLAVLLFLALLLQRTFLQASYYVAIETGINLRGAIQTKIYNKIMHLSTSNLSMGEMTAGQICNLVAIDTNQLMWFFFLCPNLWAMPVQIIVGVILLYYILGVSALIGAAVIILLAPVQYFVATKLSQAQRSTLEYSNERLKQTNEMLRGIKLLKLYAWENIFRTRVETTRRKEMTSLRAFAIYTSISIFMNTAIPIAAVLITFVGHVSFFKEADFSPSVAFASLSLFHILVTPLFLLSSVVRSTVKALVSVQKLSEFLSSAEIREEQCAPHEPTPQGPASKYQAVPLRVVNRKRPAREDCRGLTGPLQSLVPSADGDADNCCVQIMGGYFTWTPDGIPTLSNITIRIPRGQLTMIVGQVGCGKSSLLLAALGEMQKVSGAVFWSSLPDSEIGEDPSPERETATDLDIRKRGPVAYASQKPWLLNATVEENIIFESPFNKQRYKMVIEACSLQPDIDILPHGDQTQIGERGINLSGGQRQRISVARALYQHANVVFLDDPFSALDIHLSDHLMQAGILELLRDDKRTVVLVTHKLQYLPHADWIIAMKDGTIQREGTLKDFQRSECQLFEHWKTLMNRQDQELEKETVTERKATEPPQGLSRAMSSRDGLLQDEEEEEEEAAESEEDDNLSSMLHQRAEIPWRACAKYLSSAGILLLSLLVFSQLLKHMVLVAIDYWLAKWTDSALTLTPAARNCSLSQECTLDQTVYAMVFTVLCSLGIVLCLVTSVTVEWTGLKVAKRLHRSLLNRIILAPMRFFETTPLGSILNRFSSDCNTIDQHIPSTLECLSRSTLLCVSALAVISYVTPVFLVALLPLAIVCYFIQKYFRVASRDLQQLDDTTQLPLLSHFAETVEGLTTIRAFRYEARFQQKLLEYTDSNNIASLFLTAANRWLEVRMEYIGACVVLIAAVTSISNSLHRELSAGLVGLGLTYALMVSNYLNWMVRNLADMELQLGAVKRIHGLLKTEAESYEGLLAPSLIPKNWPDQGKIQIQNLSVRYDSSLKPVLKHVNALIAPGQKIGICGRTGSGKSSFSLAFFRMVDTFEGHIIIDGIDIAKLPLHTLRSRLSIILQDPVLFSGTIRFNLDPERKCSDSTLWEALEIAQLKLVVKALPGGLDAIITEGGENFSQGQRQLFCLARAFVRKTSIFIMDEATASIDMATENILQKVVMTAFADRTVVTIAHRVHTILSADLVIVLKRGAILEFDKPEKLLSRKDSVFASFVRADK

Row | SMILES | Activity [1] [mg/dL] | Activity [2] [mg/dL] | Activity [3] [mg/dL] | Activity [4] [mg/dL] | Activity [5] [ng/mL] | Activity [6] [ng/mL] | Activity [7] [ng/mL] | Ratio [8] [ng/mg] | Activity [9] [mg] | Activity [10] [mg] | Activity [11] [IU/L] | other results
1 | O=S(=O)(NCCc1ccc(S(=O)(=O)NC(=S)Nc2ccccc2)cc1)c1ccc(F)cc1 | 148.8 | 165.7 | 165.3 | 146.4 |  |  |  |  |  |  |  | 
2 | Cc1ccc(S(=O)(=O)NCCc2ccc(S(=O)(=O)NC(=S)Nc3ccccc3)cc2)cc1 | 151.25 | 157.14 | 173.51 | 152.6 |  |  |  |  |  |  |  | 
3 | CC(C)c1cc(C(C)C)c(S(=O)(=O)NCCc2ccc(S(=O)(=O)NC(=S)Nc3ccccc3)cc2)c(C(C)C)c1 | 149.51 | 168.72 | 152.76 | 142.08 |  |  |  |  |  |  |  | 
4 | COc1ccc(S(=O)(=O)NCCc2ccc(S(=O)(=O)NC(=S)Nc3ccccc3)cc2)cc1 | 150.98 | 144.75 | 154.79 | 124.7 | 2.75 | 0.7 | 0.53 | 0.77 | 7.24 | 104.25 | 108.01 | 
5 | COc1ccc(S(=O)(=O)NCCc2ccc(S(=O)(=O)NC(=S)Nc3ccc(Cl)cc3)cc2)cc1 | 141.45 | 158.69 | 151.74 | 139.54 | 2.69 | 0.71 | 0.52 | 0.72 | 28.51 | 69.35 | 73.92 | 
6 | CC1(C)C2CCC1(CS(=O)(=O)NCCc1ccc(S(=O)(=O)NC(=S)Nc3ccccc3)cc1)C(=O)C2 (stereo not given) | 151.58 | 160.61 | 149.03 | 149.35 |  |  |  |  |  |  |  | 
7 | COc1ccc(Cl)cc1C(=O)NCCc1ccc(S(=O)(=O)NC(=O)NC2CCCCC2)cc1 [GLYBURIDE] | 140.49 | 135.24 | 128.34 | 124.28 | 3.83 | 2.66 | 2.46 | 1.98 | 17.46 | 8.71 | 41.08 | 
8 | COc1cc(NC(=O)CO[C@H]2O[C@H](CO)[C@@H](O)[C@H](O)[C@H]2O)c(Cl)cc1C(=O)NCCc1ccc(S(=O)(=O)NC(=O)NC2CCCCC2)cc1 |  |  |  |  |  |  |  |  |  |  |  | Kd [12]: 2.08 nM
9 | O=S(=O)(NCCc1ccc(S(=O)(=O)NC(=S)Nc2ccccc2)cc1)c1ccccc1 | 146.02 | 151.62 | 158.27 | 134.44 | 0.39 | 0.35 | 0.78 | 0.31 | 6.93 | 10.66 | 68.09 | 
10 | O=S(=O)(NC(=S)Nc1ccccc1)c1ccc(CCNS(=O)(=O)c2cccc3cccnc23)cc1 | 147.97 | 160.22 | 140.08 | 139.63 | 2.26 | 1.36 | 0.6 | 0.84 | 9.93 | 11.33 | 71.3 | 
11 | COc1cc(NC(C)=O)c(Cl)cc1C(=O)NCCc1ccc(S(=O)(=O)NC(=O)NC2CCCCC2)cc1 |  |  |  |  |  |  |  |  |  |  |  | Kd [12]: 0.38 nM
12 | COc1ccc(S(=O)(=O)NCCc2ccc(S(=O)(=O)NC(=O)Nc3cccc4ccccc34)cc2)cc1 | 155.68 | 156.4 | 157.9 | 143.6 |  |  |  |  |  |  |  | 
13 | O=S(=O)(NC(=S)Nc1ccccc1)c1ccc(CCNS(=O)(=O)c2cccs2)cc1 | 150.23 | 141.6 | 140.96 | 139.26 | 3.01 | 1.19 | 1.46 | 1.06 | 20.69 | 7.68 | 72.19 | Activity [13]: 0.35 nmol; Activity [14]: 0.3 nmol; Activity [15]: 0.32 nmol; Activity [16]: inactive; Activity [17]: inactive; Activity [18]: inactive; Activity [19]: inactive; Activity [20]: Active; Activity [21]: Active; Activity [22]: inactive; Activity [23]: Active; Activity [24]: Active
